{"source": "the EternaBench riboswitch data", "test_system": "MS2 coat protein", "assay": "apparent Kd, MS2 coat protein; higher = weaker binding; RNA-MaP array; tryptophan 2.4 mM where present", "summary_of_the_method": "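Green signal was scaled to red-channel RNA signal and control-cluster median Fmax, and the apparent Kd was taken as the median of filtered per-cluster binding-curve fits. The binding series used SNAP-549-labelled MS2 coat protein from 0.7 or 1.5 nM, doubling to 3 µM, on designs transcribed by stalled E. coli RNA polymerase on Illumina sequencing-chip clusters. Each series ran without and then with constant ligand in 100 mM Tris-HCl pH 7.5, 80 mM KCl, 4 mM MgCl2, BSA, DTT, yeast tRNA and Tween-20.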", "key": {"[1]": {"conditions": "designed as: ON switch for tryptophan, no ligand"}, "[2]": {"conditions": "ligand present: tryptophan, designed as: ON switch for tryptophan"}}, "data": [{"sequence": "CCUCAUGAACAUGAGGAUCACCCAUGUACACGAGGACCGGUACGGCCGCCACUCGAAUAAGCUAAAUAUAAAUAAUAAUAAUAGC", "values": [{"measurement": "apparent Kd", "setting": "designed as: OFF switch for tryptophan, no ligand", "value": 16.9, "unit": "nM"}, {"measurement": "apparent Kd", "setting": "ligand present: tryptophan, designed as: OFF switch for tryptophan", "value": 37.6, "unit": "nM"}]}, {"sequence": "AUUCAUGGAAACAUGACAUAGGGAUCCGGUCGAGGACCGGUACGGCCGCCACUCGUUUGGAGGCACAUGAGGAUCACCCAUGUUA", "values": [{"measurement": "apparent Kd", "setting": "[1]", "value": 82, "unit": "nM"}, {"measurement": "apparent Kd", "setting": "[2]", "value": 67.5, "unit": "nM"}]}, {"sequence": "AGCCGGAUUACGGCCGCCACUGUAGACGUGACGAAAGUCGCGUCAACAUGAGGAUCACCCAUGUACAGGACCGGGUGGUCGGGCG", "values": [{"measurement": "apparent Kd", "setting": "[1]", "value": 161, "unit": "nM"}, {"measurement": "apparent Kd", "setting": "[2]", "value": 27.5, "unit": "nM"}]}]}
